Experimental data published in article PMC5689172 (Biochemistry and Biophysics Reports, 2016).
In brackets after ≈: the same amount, converted by molar mass. Where two headings read alike, the source gives them in different places.

What was measured:
Cytotoxicity, MTT assay = type: cell-based; conditions: human, MRC-5 cells (normal embryonic lung cell line)
A. hydrophila = test: Antimicrobial activity, agar dilution method; type: cell-based; conditions: Aeromonas hydrophila
Outline: (§1)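 Test compound in DMSO, mixed with Mueller–Hinton broth, two-fold serially diluted, and incorporated into MH agar at final 0.25–256 μg/mL. Agar with 0.5% DMSO served as reagent control. Organisms were grown overnight in MH broth at 37 °C, diluted in normal saline to 0.5 McFarland (1.5×10⁸ CFU/mL), and inoculated onto plates. Plates were incubated at 37 °C for 24–48 h, then MIC was recorded.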

L. monocytogenes = test: Antimicrobial activity, agar dilution method; type: cell-based; conditions: Listeria monocytogenes
Outline: as §1

S. aureus ATCC 29213 = test: Antimicrobial activity, agar dilution method; type: cell-based; conditions: Staphylococcus aureus, ATCC29213
Outline: as §1

B. cereus = test: Antimicrobial activity, agar dilution method; type: cell-based; conditions: Bacillus cereus
Outline: as §1

P. stutzeri ATCC 17587 = test: Antimicrobial activity, agar dilution method; type: cell-based, Pseudomonas stutzeri; conditions: Stutzerimonas stutzeri, ATCC17587
Outline: as §1

S. aureus ATCC 25923 = test: Antimicrobial activity, agar dilution method; type: cell-based; conditions: Staphylococcus aureus, ATCC25923
Outline: as §1

C. albicans ATCC 90028 = test: Antimicrobial activity, agar dilution method; type: cell-based; conditions: Candida albicans, ATCC90028
Outline: as §1

E. faecalis ATCC 29212 = test: Antimicrobial activity, agar dilution method; type: cell-based; conditions: Enterococcus faecalis, ATCC29212
Outline: as §1

S. dysenteriae = test: Antimicrobial activity, agar dilution method; type: cell-based; conditions: Shigella dysenteriae
Outline: as §1

diploid fungi and yeast = test: Antimicrobial activity, agar dilution method, summarised over the group; type: cell-based, Candida albicans; conditions: Saccharomyces cerevisiae, ATCC2601|ATCC90028
Outline: as §1

M. luteus ATCC 10240 = test: Antimicrobial activity, agar dilution method; type: cell-based; conditions: Micrococcus luteus, ATCC10240
Outline: as §1

M. morganii = test: Antimicrobial activity, agar dilution method; type: cell-based; conditions: Morganella morganii
Outline: as §1

MRC-5 cell line = test: Cytotoxicity, MTT assay; type: cell-based; conditions: MRC-5 normal cells, MTT
S. marcescens ATCC 8100 = test: Antimicrobial activity, agar dilution method; type: cell-based; conditions: Serratia marcescens, ATCC8100
Outline: as §1

[1] = tested on: S. epidermidis ATCC 12228; test: Antimicrobial activity, agar dilution method; type: cell-based; conditions: Staphylococcus epidermidis, ATCC12228
Outline: as §1

P. aeruginosa ATCC 27853 = test: Antimicrobial activity, agar dilution method; type: cell-based, Pseudomonas aeruginosa; conditions: Pseudomonas aeruginosa, ATCC27853
Outline: as §1

[2] = tested on: K. pneumoniae ATCC 700603; test: Antimicrobial activity, agar dilution method; type: cell-based; conditions: Klebsiella pneumoniae, ATCC700603
Outline: as §1

S. Enteritidis = test: Antimicrobial activity, agar dilution method; type: cell-based; conditions: Salmonella enterica
Outline: as §1

[3] = tested on: S. putrefaciens ATCC 8071; test: Antimicrobial activity, agar dilution method; type: cell-based; conditions: Shewanella putrefaciens, ATCC8071
Outline: as §1

[4] = tested on: twenty-seven strains of microorganisms; type: cell-based
Outline: as §1

E. faecalis ATCC 33186 = test: Antimicrobial activity, agar dilution method; type: cell-based; conditions: Enterococcus faecalis, ATCC33186
Outline: as §1

B. subtilis ATCC 6633 = test: Antimicrobial activity, agar dilution method; type: cell-based; conditions: Bacillus subtilis, ATCC6633
Outline: as §1

[5] = tested on: A. xylosoxidans ATCC 27061; test: Antimicrobial activity, agar dilution method; type: cell-based; conditions: Achromobacter xylosoxidans, ATCC27061
Outline: as §1

[6] = tested on: S. Typhimurium ATCC 13311; test: Antimicrobial activity, agar dilution method; type: cell-based; conditions: Salmonella enterica, ATCC13311|TYPHIMURIUM
Outline: as §1

[7] = tested on: C. diphtheriae NCTC 10356; test: Antimicrobial activity, agar dilution method; type: cell-based; conditions: Corynebacterium diphtheriae, NCTC10356
Outline: as §1

C. freundii = test: Antimicrobial activity, agar dilution method; type: cell-based; conditions: Citrobacter freundii
Outline: as §1

E. coli ATCC 25922 = test: Antimicrobial activity, agar dilution method; type: cell-based; conditions: Escherichia coli, ATCC25922
Outline: as §1

[8] = tested on: S. Choleraesuis ATCC 10708; test: Antimicrobial activity, agar dilution method; type: cell-based; conditions: Salmonella enterica, ATCC10708|CHOLERAESUIS
Outline: as §1

P. shigelloides = test: Antimicrobial activity, agar dilution method; type: cell-based; conditions: Plesiomonas shigelloides, P. shigelloides; agar dilution
Gram-negative bacteria = test: Antimicrobial activity, agar dilution method, summarised over the group; type: cell-based
Outline: as §1

S. cerevisiae ATCC 2601 = test: Antimicrobial activity, agar dilution method; type: cell-based; conditions: Saccharomyces cerevisiae, ATCC2601
Outline: as §1

P. aeruginosa = conditions: anti-biofilm agent; cited from earlier work
[9] = Antioxidant activity, DPPH radical scavenging assay; type: biochemical
Outline: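 Sample solution (test compound, 1 mg/mL in DMSO) was mixed with 0.1 mM DPPH in methanol and kept 30 min in the dark. Absorbance was read at 517 nm. Radical scavenging activity (%) = [1 − Abs(sample)/Abs(control)] × 100. α-Tocopherol was the positive control.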

E. coli = conditions: cited from earlier work

| Compound | IC50 at 48 h (Cytotoxicity, MTT assay) | MIC (A. hydrophila) | MIC (L. monocytogenes) | MIC (S. aureus ATCC 29213) | MIC (B. cereus) | MIC (P. stutzeri ATCC 17587) | MIC (S. aureus ATCC 25923) | MIC (C. albicans ATCC 90028) | MIC (E. faecalis ATCC 29212) | MIC (S. dysenteriae) | MIC (M. luteus ATCC 10240) | MIC (M. morganii) | MIC (S. marcescens ATCC 8100) | MIC [1] | MIC (P. aeruginosa ATCC 27853) | MIC [2] | MIC (S. Enteritidis) | MIC [3] | MIC (E. faecalis ATCC 33186) | MIC (B. subtilis ATCC 6633) | further results |
| --- | --- | --- | --- | --- | --- | --- | --- | --- | --- | --- | --- | --- | --- | --- | --- | --- | --- | --- | --- | --- | --- |
| COc1cccc2c1C(=O)c1c(O)c3c(c(O)c1C2=O)C[C@@](O)(C(=O)CO)C[C@@H]3O[C@H]1C[C@H](N)[C@H](O)[C@H](C)O1 [Doxorubicin] | 0.62 ± 0.03 µM | – | – | – | – | – | – | – | – | – | – | – | – | – | – | – | – | – | – | – | – |
| Oc1c(I)cc(I)c2cccnc12 [Iodoquinol (7), iodoquinol] | – | 645 µM (≈ 256 µg/mL) | 645 µM (≈ 256 µg/mL) | 645 µM (≈ 256 µg/mL) | 645 µM (≈ 256 µg/mL) | > 645 µM | 645 µM (≈ 256 µg/mL) | 645 µM (≈ 256 µg/mL) | > 645 µM | 645 µM (≈ 256 µg/mL) | 322 µM (≈ 128 µg/mL) | > 645 µM | > 645 µM | 645 µM (≈ 256 µg/mL) | > 645 µM | > 645 µM | > 645 µM | 645 µM (≈ 256 µg/mL) | > 645 µM | 80.6 µM (≈ 32 µg/mL) | MIC (diploid fungi and yeast): ≥ 645 µM; cytotoxicity in words (MRC-5 cell line): non-cytotoxic; MIC ([4]; most of the bacterial strains / most of the tested microorganisms): ≥ 645 µM; MIC [5]: > 645 µM; MIC [6]: > 645 µM; MIC [7]: > 645 µM; MIC (C. freundii): > 645 µM; MIC (E. coli ATCC 25922): > 645 µM; MIC [8]: > 645 µM; MIC (P. shigelloides): 645 µM (≈ 256 µg/mL); MIC (Gram-negative bacteria): ≥ 645 µM; MIC (S. cerevisiae ATCC 2601): > 645 µM |
| O=[N+]([O-])c1ccc(O)c2ncccc12 [NQ (2), Nitroxoline] | 88.1 ± 2.11 µM | 5.26 µM (≈ 1 µg/mL) | 42.1 µM (≈ 8 µg/mL) | 42.1 µM (≈ 8 µg/mL) | 21 µM (≈ 4 µg/mL) | 10.5 µM (≈ 2 µg/mL) | 42.1 µM (≈ 8 µg/mL) | 42.1 µM (≈ 8 µg/mL) | 42.1 µM (≈ 8 µg/mL) | 21 µM (≈ 4 µg/mL) | 10.5 µM (≈ 2 µg/mL) | 42.1 µM (≈ 8 µg/mL) | 21 µM (≈ 4 µg/mL) | 42.1 µM (≈ 8 µg/mL) | 84.1 µM (≈ 16 µg/mL) | 84.1 µM (≈ 16 µg/mL) | 21 µM (≈ 4 µg/mL) | 10.5 µM (≈ 2 µg/mL) | 42.1 µM (≈ 8 µg/mL) | 42.1 µM (≈ 8 µg/mL) | MIC (P. aeruginosa): 84.14 to 168.28 µM; MIC ([4]; both the Gram-positive and Gram-negative bacteria): 5.26 to 84.1 µM (≈ 1 to 16 µg/mL); MIC [5]: 21 µM (≈ 4 µg/mL); MIC [6]: 21 µM (≈ 4 µg/mL); MIC [7]: 42.1 µM (≈ 8 µg/mL); MIC (C. freundii): 21 µM (≈ 4 µg/mL); MIC (E. coli ATCC 25922): 21 µM (≈ 4 µg/mL); MIC [8]: 84.1 µM (≈ 16 µg/mL); MIC (P. shigelloides): 42.1 µM (≈ 8 µg/mL); MIC (Gram-negative bacteria): 5.26 to 84.1 µM (≈ 1 to 16 µg/mL); antioxidant activity in words [9]: inactive antioxidants; MIC (E. coli): 42.07 µM (≈ 8 µg/mL); MIC (S. cerevisiae ATCC 2601): 42.1 µM (≈ 8 µg/mL) |
| Cc1c(C)c2c(c(C)c1O)CC[C@@](C)(CCC[C@H](C)CCC[C@H](C)CCCC(C)C)O2 [α-tocopherol, α-Tocopherol] | – | – | – | – | – | – | – | – | – | – | – | – | – | – | – | – | – | – | – | – | IC50 ([9]; read-out: RSA IC50, 30 min, 517 nm): 13.5 µM |
